As a reminder, the half-life is the time needed for the level to fall by half in the phase considered. Low values mean fast loss, high ones slow loss.

Where “and” joins values, the source holds several entries; their conditions need not be identical. Equal values may be shown once. Read-outs that look alike come from different tables or passages of the source. Some results are limits rather than exact numbers.

The text below walks through data of publication PMC9398096 (Molecular Cancer Therapeutics, 2021).

The subject of data set [1] is LINE-1 methylation in MDS-L cells. Description: LINE-1 methylation by bisulfite pyrosequencing in MDS-L cells. The note with it: 100 nmol/L; for LINE-1 methylation level: untreated 88.9%. The data set is classed as cell-based, human.
Data set [2] has as its system LINE-1 methylation in SKM1 cells. Description: LINE-1 methylation by bisulfite pyrosequencing in SKM1 cells. The data set is classed as cell-based, human. The note with it: 100 nmol/L, untreated 82.7%.
Another data set concerns HL60 cells. Description: HL60 xenograft mouse model. The data set is classed as in vivo, BALB/c Rag-2/JAK3 double-deficient (BRJ) mice. The settings on record: for LINE-1 methylation in bone marrow cells / hemoglobin levels: DAC 1.0 mg/kg or OR21 2.7 mg/kg twice weekly; for LINE-1 methylation in bone marrow cells: vehicle 83.7%; for hemoglobin levels: at the time of sacrifice, vehicle 17.5 g/dL; for human CD45-positive cells in PB: day 37, vehicle 2.96%; for CD11b-positive cells in PB: late treatment from day +28, days +35 to +40, vehicle 43.3%. On the technique in general: In xenograft studies the graft and the host belong to different species.

A short description of data set [3]: Long-term administration safety in BALB/c mice. The data set is classed as in vivo. The note with it: for anemia (hematopoietic toxicity) / survival on long-term administration: high dose: DAC 2.5 mg/kg or OR21 7.5 mg/kg. In a few lines:
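Non-immunodeficient BALB/c mice received long-term dosing of the test compound at 7.5 (high) or 3.7 (low) mg/kg, or a reference hypomethylating agent at 2.5 or 1.25 mg/kg. Anemia and survival were monitored while dosing continued, through at least day 57.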

The conditions of data set [4]: mice, Supplementary Table S4, cited from earlier work.
Data set [5] in a line: Pharmacokinetics in cynomolgus monkeys. The format is in vivo, cynomolgus monkey.
A further data set concerns HL60R cells. The data set can be described thus: HL60R xenograft model. The data set is classed as in vivo, mice.
A short description of data set [6]: Stability of the base moiety in an aqueous environment. The settings on record: pH 6.
A further data set relates to DNMT1. The data set can be described thus: Western blot of DNMT1 in MDS and AML cell lines. The note with it: 100 or 500 nmol/L; MDS-L, SKM1, HL60, THP-1. The data set is classed as cell-based, human. Background: In western blotting, separated proteins are transferred to a membrane and probed.
The next data set relates to MDS-L cells. Description: Flow cytometry of differentiation markers CD11b and HLA-DR. The data set is classed as cell-based, human.
Data set [7] concerns AZA-resistant HL60 (HL60R) cells. Description: AZA-resistant HL60. The data set is classed as cell-based, human. The settings on record: in vitro; similar extent as DAC, more effectively than AZA.
Data set [8] relates to LINE-1 methylation in Kasumi-1 cells. The data set can be described thus: LINE-1 methylation by pyrosequencing in Kasumi-1 cells. The settings on record: 500 nmol/L, untreated 90.7%. The format is cell-based, human.
In data set [9] the test system is LINE-1 methylation in KG1a cells. The data set can be described thus: LINE-1 methylation by pyrosequencing in KG1a cells. The data set is classed as cell-based, human. The note with it: 500 nmol/L, untreated 89.1%.
The test system of data set [10] is MDS and AML cells. The data set can be described thus: Cell proliferation. The format is cell-based, human. The note with it: dose-dependent. In a few lines: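 Growth of MDS and AML cell lines was measured by CCK-8 assay after 72 hours of treatment across a dose range. IC50 was derived by nonlinear regression of the dose–response curves.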
Data set [11] deals with MDS and AML cells. The data set can be described thus: Apoptosis of MDS and AML cells. The format is cell-based, human.
The test system of another data set is SKM1 cells. The data set can be described thus: SKM1 xenograft mouse model. The format is in vivo, BALB/c Rag-2/JAK3 double-deficient (BRJ) mice. The settings on record: twice weekly from day 7 posttransplantation.
For data set [12], the system named is LINE-1 methylation in THP-1 cells. Description: LINE-1 methylation by pyrosequencing in THP-1 cells. The data set is classed as cell-based, human. The note with it: 500 nmol/L, untreated 69.0%.
The test system of data set [13] is LINE-1 methylation in HL60 cells. Description: LINE-1 methylation by pyrosequencing in HL60 cells. The data set is classed as cell-based, human. The note with it: 500 nmol/L, untreated 83.7.
Where [14] appears, read: DAC 1.0 mg/kg or OR21 2.7 mg/kg twice weekly from day 5, vehicle 44 days.
[15] abbreviates: DAC 1.0 mg/kg or OR21 2.7 mg/kg twice weekly from day 5.
Setting [16] is: higher dose: DAC 2.0 mg/kg or OR21 5.4 mg/kg, vehicle 48 days.

With `Nc1ncn([C@@H]2O[C@H](CO)[C@@H](O)[C@H]2O)c(=O)n1` [AZA, azacitidine], in [1], the “LINE-1 methylation levels, effect of treatment” value is on record as “did not decrease” and the LINE-1 methylation level turned out to be 88.8%. In addition, the LINE-1 methylation level in data set [2] came out at 72.1%.
`Nc1ncn([C@H]2C[C@H](O)[C@@H](CO)O2)c(=O)n1` [DAC, decitabine, reference compound] returned a median overall survival in the data set with HL60 cells (setting [14]) of 46.5 days. In addition, in the data set with HL60 cells, the “LINE-1 methylation in bone marrow cells” value stood at 56.3%; the hemoglobin levels is 15.6 g/dL and 15.6 (±1.22) g/dL; the “CD11b-positive cells in PB” value is recorded as 75.7%. Also, the “human CD45-positive cells in PB” value in the data set with HL60 cells (setting [15]) came out at 1.67%. The compound also yielded a median overall survival in the data set with HL60 cells (setting [16]) of 32 days. Besides, in data set [1], the LINE-1 methylation level worked out at 75.2%. In addition, in data set [3], the “anemia (hematopoietic toxicity)” value is “severe anemia” and the “survival on long-term administration” value was “died within 80 days”. For the same compound, the anemia entry in data set [3] (low dose: DAC 1.25 mg/kg or OR21 3.7 mg/kg) is recorded as “more likely than OR21-treated mice to develop anemia”. The “peak plasma concentration of DAC” value in data set [4] (administration of 0.88 μmol/L/kg DAC (calculated as an AUC equivalent to that of released DAC)) was 0.64 µmol/L. Besides, the LINE-1 methylation level in data set [2] was 58.4% and 66.9%. For the same compound, the AUC in [5] (10.9 μmol/kg (1.67 mg/kg) intravenous) is reported as 0.49 (±0.17) μmol/L/hour. The “enteric bioavailability” value in [5] (higher dose) is given as “did not result in enteric bioavailability”. In the data set on HL60R cells, the toxicity entry was “severe toxicity”. This compound gave a half-life in data set [6] of about 20 h.
With `CC[Si](CC)(CC)OC[C@H]1O[C@@H](n2cnc(N)nc2=O)C[C@@H]1O` [OR21, 5′-O-triethylsilyl-2′-deoxy-5-azacytidine], in the data set with DNMT1, the “DNMT1 levels versus untreated cells” value was “markedly lower”. The “expression of CD11b” value in the data set with MDS-L cells is “upregulated”. In the data set on MDS-L cells, the “expression of HLA-DR” value is “downregulated”. For the same compound, the “growth of HL60R cells” value in data set [7] was “inhibited growth”. In addition, the median overall survival is 49 days in the data set on HL60 cells (setting [14]), 57 days in the data set on HL60 cells (setting [16]) and over 53 days in the data set with SKM1 cells (vehicle 29 days). The “LINE-1 methylation in bone marrow cells” value in the data set on HL60 cells worked out at 63.0%. Further, the hemoglobin levels with HL60 cells is 17.1 g/dL and 17.1(±0.31) g/dL. In the data set on HL60 cells (setting [15]), the “human CD45-positive cells in PB” value is 0.75%. The “CD11b-positive cells in PB” value in the data set on HL60 cells amounted to 65.5%. In addition, the “LINE-1 methylation levels, effect of treatment” value in data set [1] is recorded as “significantly decreased”. For the same compound, the LINE-1 methylation level was determined as 74.2% in [1]; 78.6% in data set [8]; 82.4% in data set [9]; 66.9% in [2]; 64.6% in data set [12]; 76.0% in data set [13]. For the same compound, in [3], the “anemia (hematopoietic toxicity)” value is “developed anemia by day 29, but recovered by day 57”. The “survival on long-term administration” value in data set [3] is “all were still alive after 80 days”. Further, in data set [4] (intraperitoneal 1.59 μmol/L/kg OR21), the “AUC of released DAC” value was 0.38 µmol/L/h. Moreover, in data set [4] (intraperitoneal administration of 1.59 μmol/L/kg OR21), the “peak plasma concentration of DAC” value was 0.43 µmol/L. In addition, the AUC is 0.25 (±0.14) μmol/L/hour in [5] (10.9 μmol/kg (3.75 mg/kg) duodenal administration) and 0.45 ± 0.23 µmol/L/h in data set [5] (9.0 mg/kg (26.3 μmol/kg) duodenal administration). Moreover, in the data set on MDS and AML cells [10], the cell growth entry is reported as “inhibited growth”. The apoptosis entry with MDS and AML cells [11] (MDS and AML cells, dose-dependent) is “induced apoptosis”. The “apoptosis of primary cells” value in the data set on MDS and AML cells [11] (primary MDS and AML cells) was “induced apoptosis of primary MDS and AML cells”. Further, the “human CD45-positive cells in peripheral blood” value in the data set with SKM1 cells (day 28, vehicle 6.40%) was determined as 0.31%. Moreover, the survival result in the data set with HL60R cells (P = 0.0188) is “significantly prolonged survival”. The half-life in data set [6] is 20 h.
